Laboratory results taken from ChEMBL document CHEMBL4270537, “Design and biological evaluation of novel triaryl pyrazoline derivatives with dioxane moiety for selective BRAFV600E inhibition” (Eur J Med Chem, 2018).
Activity calls are given as the source filed them. The calls are words filed in the database; no cut-off is given here.

What was measured:
[1] = Cytotoxicity against HEK293T cells assessed as decrease in cell viability after 48 hrs by MTT assay; type: cell-based, HEK-293T; details: human
Outline: (§1)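 MTT reduction assay. Cell lines grown to log phase in DMEM with 10% FBS (A375 in DMEM with sodium pyruvate added), seeded at 10⁴ cells/well in 96-well plates. Three replicate wells per concentration, each assay run three times, GI50 averaged.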

[2] = target: Mitogen-activated protein kinase 8 (Homo sapiens, UniProt P45983); experiment: Inhibition of N-terminal flag-tagged JNK1 (unknown origin) expressed in baculovirus expression system after 60 mins in presence of [gamma-32P]ATP by topcount scintillation method
Outline: (§2)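 Baculovirus-expressed N-terminal FLAG-tagged kinases in 25 mM HEPES pH 7.5, 10 mM Mg acetate, 1 mM DTT, 0.5 µM ATP plus [γ-³²P]ATP, 50 µL. p38α: 100 ng enzyme, MBP substrate. JNK1: 10 ng enzyme, 1 µg c-Jun. Compound and enzyme preincubated 5 min, ATP started the reaction, 60 min at 30 °C. Stopped with 10% TCA, filtered, washed with 3% phosphoric acid, counted by TopCount.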

[3] = tested on: HCT-116; experiment: Antiproliferative activity against human HCT116 cells after 48 hrs by MTT assay; type: functional; details: HCT-116, 48 h; outline: as §1
[4] = target: Dual specificity mitogen-activated protein kinase kinase; MEK1/2 (Homo sapiens, UniProt P36507+Q02750); experiment: Inhibition of MEK1/2 (unknown origin); type: protein assay
[5] = target: Mitogen-activated protein kinase 14 (Homo sapiens, UniProt Q16539); experiment: Inhibition of N-terminal flag-tagged p38alpha (unknown origin) expressed in baculovirus expression system using MBP as substrate preincubated for 5 mins followed by substrate addition measured after 60 mins in presence of [gamma-32P]ATP by topcount scintillation method; outline: as §2
[6] = Cytotoxicity against human LO2 cells assessed as decrease in cell viability after 48 hrs by MTT assay; type: cell-based, L02; outline: as §1
[7] = tested on: WM 266-4; experiment: Antiproliferative activity against human WM266.4 cells after 48 hrs by MTT assay; type: functional; details: WM 266-4, 48 h; outline: as §1
[8] = Antiproliferative activity against human WM1361 cells after 48 hrs by MTT assay; type: functional; details: WM1361, 48 h; outline: as §1
[9] = target: RAF proto-oncogene serine/threonine-protein kinase (Homo sapiens, UniProt P04049, Y340D/Y341D); experiment: Inhibition of recombinant human GST-tagged c-RAF (306 to 648 residues) Y340D/Y341D mutant expressed in baculovirus expression system using recombinant human full length N-terminal His-tagged MEK1 as substrate preincubated for 1 hr followed by substrate addition measured after 25 mins
[10] = target: Serine/threonine-protein kinase B-raf (Mus musculus, UniProt P28028, V600E); experiment: Inhibition of mouse full length GST-tagged BRAF V600E mutant using recombinant human full length N-terminal His-tagged MEK1 as substrate preincubated for 1 hr followed by substrate addition measured after 25 mins
[11] = tested on: HT-29; experiment: Antiproliferative activity against human HT-29 cells after 48 hrs by MTT assay; type: functional; details: HT-29, 48 h; outline: as §1
[12] = target: Serine/threonine-protein kinase B-raf (Homo sapiens, UniProt P15056); experiment: Inhibition of recombinant human full length GST-tagged wild type BRAF expressed in baculovirus expression system using recombinant human full length N-terminal His-tagged MEK1 as substrate preincubated for 1 hr followed by substrate addition measured after 25 mins
[13] = tested on: A-375; experiment: Antiproliferative activity against human A375 cells after 48 hrs by MTT assay; type: functional; details: A-375, 48 h; outline: as §1
[14] = tested on: A-375; experiment: Antitumor activity against human A375 cells xenografted in nude mouse assessed as tumor weight at 5 mg/kg, ip administered every second day for 14 days and measured on day 15; type: functional
Outline: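 A375 cells, 3 × 10⁶ in 0.1 mL cold PBS, injected subcutaneously into right flank of nude mice. Treatment began when tumors reached ~100 mm³; mice randomized, 5 per group. Compound suspended in olive oil, given intraperitoneally every second day for 14 days. Body weight recorded every two days; tumors excised and weighed on day 15.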

[15] = tested on: Mus musculus; experiment: Toxicity in nude mouse xenografted with human A375 cells assessed as body weight loss at 5 mg/kg, ip administered every second day for 14 days and measured every 2 days; type: organism-based; details: in vivo
Outline: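 Nude mice bearing subcutaneous right-flank A375 xenografts (3×10⁶ cells in cold PBS) were randomized into groups of 5 at about 100 mm³. Compounds were suspended in olive oil and given intraperitoneally every second day for 14 days. Body weight was recorded every two days.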

[16] = tested on: Serine/threonine-protein kinase B-raf (Homo sapiens), P15056 [V600E]; experiment: Inhibition of BRAF V600E mutant in human A375 cells assessed as decrease in MEK1/2 phosphorylation up to 0.3 uM after 30 mins by Western blot analysis; type: cell-based
Chain of Serine/threonine-protein kinase B-raf (Homo sapiens), P15056 [V600E] (P15056 whole entry V600E): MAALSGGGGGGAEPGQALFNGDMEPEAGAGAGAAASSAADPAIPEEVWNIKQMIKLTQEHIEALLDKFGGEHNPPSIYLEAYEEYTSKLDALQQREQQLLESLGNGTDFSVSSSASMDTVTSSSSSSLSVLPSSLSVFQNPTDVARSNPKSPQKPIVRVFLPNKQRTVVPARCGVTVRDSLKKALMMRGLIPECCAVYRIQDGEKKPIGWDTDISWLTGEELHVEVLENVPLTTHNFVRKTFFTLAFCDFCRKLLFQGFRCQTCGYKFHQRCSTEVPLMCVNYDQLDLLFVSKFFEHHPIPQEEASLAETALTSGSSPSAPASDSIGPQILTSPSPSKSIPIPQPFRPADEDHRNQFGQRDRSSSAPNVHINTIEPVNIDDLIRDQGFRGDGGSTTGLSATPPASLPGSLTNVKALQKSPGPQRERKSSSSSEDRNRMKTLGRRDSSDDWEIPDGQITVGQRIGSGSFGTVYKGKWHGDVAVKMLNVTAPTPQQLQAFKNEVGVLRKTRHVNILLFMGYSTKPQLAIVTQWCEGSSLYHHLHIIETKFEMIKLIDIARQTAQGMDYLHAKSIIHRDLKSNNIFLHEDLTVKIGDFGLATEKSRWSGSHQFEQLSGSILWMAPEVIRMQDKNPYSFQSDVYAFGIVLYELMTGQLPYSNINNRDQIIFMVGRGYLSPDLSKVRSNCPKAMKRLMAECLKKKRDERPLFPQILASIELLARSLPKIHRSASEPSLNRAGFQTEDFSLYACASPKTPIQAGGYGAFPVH

Chain of Serine/threonine-protein kinase B-raf (Homo sapiens, UniProt P15056) (P15056 whole entry): as the sequence (P15056 whole entry V600E) above, with E600V counted along it
Chain of Serine/threonine-protein kinase B-raf (Mus musculus, UniProt P28028, V600E) (P28028 whole entry, looked up, stated change not applied): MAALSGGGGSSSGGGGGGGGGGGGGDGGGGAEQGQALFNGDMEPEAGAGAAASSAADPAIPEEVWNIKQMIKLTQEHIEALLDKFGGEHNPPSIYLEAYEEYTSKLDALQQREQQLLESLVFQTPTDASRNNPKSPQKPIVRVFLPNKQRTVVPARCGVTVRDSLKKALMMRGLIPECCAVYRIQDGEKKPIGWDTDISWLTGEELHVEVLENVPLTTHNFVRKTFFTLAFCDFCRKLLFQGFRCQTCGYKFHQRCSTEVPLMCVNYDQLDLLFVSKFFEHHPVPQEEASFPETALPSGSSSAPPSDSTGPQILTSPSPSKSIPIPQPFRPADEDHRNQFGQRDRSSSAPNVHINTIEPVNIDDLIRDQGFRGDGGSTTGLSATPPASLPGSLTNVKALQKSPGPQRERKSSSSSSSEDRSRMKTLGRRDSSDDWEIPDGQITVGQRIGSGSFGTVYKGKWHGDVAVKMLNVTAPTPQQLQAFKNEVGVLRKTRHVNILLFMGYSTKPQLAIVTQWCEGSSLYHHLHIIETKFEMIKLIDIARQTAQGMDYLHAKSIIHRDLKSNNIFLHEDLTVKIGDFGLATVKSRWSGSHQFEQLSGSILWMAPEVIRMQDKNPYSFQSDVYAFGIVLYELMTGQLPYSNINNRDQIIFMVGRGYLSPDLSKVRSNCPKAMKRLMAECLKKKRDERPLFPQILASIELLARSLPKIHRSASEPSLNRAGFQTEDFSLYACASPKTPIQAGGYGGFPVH
Chain of Mitogen-activated protein kinase 14 (Q16539 whole entry): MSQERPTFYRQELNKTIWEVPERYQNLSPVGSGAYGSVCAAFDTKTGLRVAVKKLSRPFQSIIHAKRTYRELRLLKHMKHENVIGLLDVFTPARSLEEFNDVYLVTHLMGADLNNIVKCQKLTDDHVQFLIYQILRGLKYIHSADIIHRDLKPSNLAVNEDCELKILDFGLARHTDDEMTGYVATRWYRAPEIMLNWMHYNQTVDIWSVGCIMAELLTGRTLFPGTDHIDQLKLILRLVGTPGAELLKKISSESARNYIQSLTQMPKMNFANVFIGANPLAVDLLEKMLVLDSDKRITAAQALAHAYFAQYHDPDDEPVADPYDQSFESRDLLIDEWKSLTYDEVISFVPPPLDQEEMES
Chain of Mitogen-activated protein kinase 8 (P45983 whole entry): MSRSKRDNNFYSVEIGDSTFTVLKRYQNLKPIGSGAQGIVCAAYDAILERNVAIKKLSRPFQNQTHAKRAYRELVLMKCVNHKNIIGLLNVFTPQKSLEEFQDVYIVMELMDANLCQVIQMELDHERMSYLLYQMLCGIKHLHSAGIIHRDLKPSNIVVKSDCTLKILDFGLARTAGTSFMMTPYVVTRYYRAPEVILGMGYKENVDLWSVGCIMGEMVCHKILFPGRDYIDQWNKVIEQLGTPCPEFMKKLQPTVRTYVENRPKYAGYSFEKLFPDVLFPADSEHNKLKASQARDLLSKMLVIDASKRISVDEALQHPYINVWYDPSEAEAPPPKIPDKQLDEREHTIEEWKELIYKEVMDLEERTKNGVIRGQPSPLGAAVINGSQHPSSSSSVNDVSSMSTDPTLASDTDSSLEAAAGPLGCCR
Chain of RAF proto-oncogene serine/threonine-protein kinase (P04049 whole entry Y340D/Y341D, the tested form may be a part): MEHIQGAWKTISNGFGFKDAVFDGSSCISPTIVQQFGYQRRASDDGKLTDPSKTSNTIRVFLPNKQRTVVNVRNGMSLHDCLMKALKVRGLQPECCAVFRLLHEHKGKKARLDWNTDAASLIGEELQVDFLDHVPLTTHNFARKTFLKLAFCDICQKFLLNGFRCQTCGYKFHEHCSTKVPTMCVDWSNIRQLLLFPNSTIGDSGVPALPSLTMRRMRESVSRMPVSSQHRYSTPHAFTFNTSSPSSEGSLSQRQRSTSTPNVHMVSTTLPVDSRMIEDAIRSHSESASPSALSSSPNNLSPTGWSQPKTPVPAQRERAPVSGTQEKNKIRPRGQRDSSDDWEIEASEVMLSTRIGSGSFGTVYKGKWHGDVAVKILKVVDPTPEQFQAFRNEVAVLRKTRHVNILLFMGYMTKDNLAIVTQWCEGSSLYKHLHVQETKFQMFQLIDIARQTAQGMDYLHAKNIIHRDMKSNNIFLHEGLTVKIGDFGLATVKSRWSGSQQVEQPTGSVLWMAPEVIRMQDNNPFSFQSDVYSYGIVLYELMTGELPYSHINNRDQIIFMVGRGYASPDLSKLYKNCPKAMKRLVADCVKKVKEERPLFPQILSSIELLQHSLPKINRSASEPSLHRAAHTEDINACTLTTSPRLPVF

Row | SMILES | GI50 [3] | IC50 [10] | GI50 [11] | IC50 [12] | GI50 [13] | GI50 at 48 h [1] | IC50 [2] | IC50 [4] | IC50 [5] | GI50 at 48 h [6] | GI50 [7] | GI50 [8] | IC50 [9] | Activity [14] | Activity [15] | inhibition [16]
1 | S=C(Nc1ccccc1)N1N=C(c2ccc(Br)cc2)CC1c1ccc2c(c1)OCCO2 (stereo not given) | 32.1 µM | 0.05 µM | 2.58 µM | 18.7 µM | 0.47 µM | 152 µM | 93.6 µM | 188 µM | > 200 µM | 188 µM | 0.87 µM | 37.5 µM | 17.6 µM | – | – | –
2 | Cc1ccc(C2=NN(C(=S)Nc3ccccc3)C(c3ccc4c(c3)OCCO4)C2)cc1C (stereo not given) | 144 µM | 38.9 µM | 133 µM | 48.9 µM | 61.3 µM | – | – | – | – | – | 70.5 µM | 148 µM | – | – | – | –
3 | S=C(Nc1ccccc1)N1N=C(c2ccccc2Br)CC1c1ccc2c(c1)OCCO2 (stereo not given) | 195 µM | > 200 µM | > 200 µM | 124 µM | > 200 µM | – | – | – | – | – | > 200 µM | > 200 µM | – | – | – | –
4 | S=C(Nc1ccccc1)N1N=C(c2ccc(OCc3ccccc3)cc2)CC1c1ccc2c(c1)OCCO2 (stereo not given) | 8.53 µM | 0.01 µM | 0.86 µM | 5.23 µM | 0.35 µM | 175 µM | 88.9 µM | 176 µM | > 200 µM | > 200 µM | 0.42 µM | 8.23 µM | 3.15 µM | – | – | Active
5 | COc1ccccc1C1=NN(C(=S)Nc2ccccc2)C(c2ccc3c(c2)OCCO3)C1 (stereo not given) | > 200 µM | 12.1 µM | 30.5 µM | > 200 µM | 20.3 µM | – | – | – | – | – | 25.8 µM | > 200 µM | – | – | – | –
6 | S=C(Nc1ccccc1)N1N=C(c2ccc(Cl)cc2)CC1c1ccc2c(c1)OCCO2 (stereo not given) | > 200 µM | 135 µM | 187 µM | > 200 µM | 195 µM | – | – | – | – | – | > 200 µM | > 200 µM | – | – | – | –
7 | Cc1ccc(C2=NN(C(=S)Nc3ccccc3)C(c3ccc4c(c3)OCCO4)C2)cc1 (stereo not given) | > 200 µM | 4.28 µM | 19.5 µM | > 200 µM | 6.32 µM | – | – | – | – | – | 10.3 µM | > 200 µM | – | – | – | –
8 | CSc1ccc(C2=NN(C(=S)Nc3ccccc3)C(c3ccc4c(c3)OCCO4)C2)cc1 (stereo not given) | 193 µM | 84.3 µM | > 200 µM | 156 µM | 159 µM | – | – | – | – | – | 197 µM | 187 µM | – | – | – | –
9 | O=[N+]([O-])c1ccc(C2=NN(C(=S)Nc3ccccc3)C(c3ccc4c(c3)OCCO4)C2)cc1 (stereo not given) | > 200 µM | 57.2 µM | 153 µM | > 200 µM | 78.1 µM | – | – | – | – | – | 105 µM | > 200 µM | – | – | – | –

Continued, in another order:

Row | GI50 [3] | IC50 [10] | GI50 [11] | IC50 [12] | GI50 [13] | SMILES | GI50 at 48 h [1] | IC50 [2] | IC50 [4] | IC50 [5] | GI50 at 48 h [6] | GI50 [7] | GI50 [8] | IC50 [9] | Activity [14] | Activity [15] | inhibition [16]
10 | 61.2 µM | 11.1 µM | 37.6 µM | 23.1 µM | 15.7 µM | Fc1ccc(C2=NN(C(=S)Nc3ccccc3)C(c3ccc4c(c3)OCCO4)C2)cc1 (stereo not given) | – | – | – | – | – | 22.5 µM | 65.3 µM | – | – | – | –
11 | 25.2 µM | – | 1.88 µM | – | 0.95 µM | CCCS(=O)(=O)Nc1ccc(F)c(C(=O)c2c[nH]c3ncc(-c4ccc(Cl)cc4)cc23)c1F [VEMURAFENIB] | – | – | – | – | – | 0.21 µM | 20.8 µM | – | 0.41 g | Non-Toxic | –
12 | 8.19 µM | 78.3 µM | 188 µM | 5.21 µM | 121 µM | S=C(Nc1ccccc1)N1N=C(c2cccs2)CC1c1ccc2c(c1)OCCO2 (stereo not given) | – | – | – | – | – | 154 µM | 7.96 µM | – | – | – | –
13 | 125 µM | 30.6 µM | 95.3 µM | 39.3 µM | 41.9 µM | S=C(Nc1ccccc1)N1N=C(c2ccc(Cl)c(Cl)c2)CC1c1ccc2c(c1)OCCO2 (stereo not given) | – | – | – | – | – | 58.7 µM | 122 µM | – | – | – | –
14 | 112 µM | 29.5 µM | 97.5 µM | 35.6 µM | 43.5 µM | FC(F)(F)c1ccc(C2=NN(C(=S)Nc3ccccc3)C(c3ccc4c(c3)OCCO4)C2)cc1 (stereo not given) | – | – | – | – | – | 52.4 µM | 123 µM | – | – | – | –
15 | 138 µM | > 200 µM | > 200 µM | 95.9 µM | > 200 µM | S=C(Nc1ccccc1)N1N=C(c2cccc(Cl)c2)CC1c1ccc2c(c1)OCCO2 (stereo not given) | – | – | – | – | – | > 200 µM | 153 µM | – | – | – | –
16 | 57.6 µM | 0.82 µM | 6.63 µM | 21.3 µM | 1.85 µM | S=C(Nc1ccccc1)N1N=C(c2ccccc2)CC1c1ccc2c(c1)OCCO2 (stereo not given) | – | – | – | – | – | 3.18 µM | 58.5 µM | – | – | – | –
